Measured values: ChEMBL document CHEMBL1149247, “New COX-2/5-LOX inhibitors: apoptosis-inducing agents potentially useful in prostate cancer chemotherapy” (J Med Chem, 2004)
Activity calls are given as the source filed them. No cut-off for these calls is given here.

How the values were obtained:
[1] = target: T1, Polyunsaturated fatty acid 5-lipoxygenase (Homo sapiens, UniProt P09917); assay: Inhibition of 5LOX in human whole blood assessed as inhibition of calcium ionophore A 23187-stimulated 5HETE production by HPLC analysis; type: functional, tissue-based
T1 sequence (P09917 whole entry): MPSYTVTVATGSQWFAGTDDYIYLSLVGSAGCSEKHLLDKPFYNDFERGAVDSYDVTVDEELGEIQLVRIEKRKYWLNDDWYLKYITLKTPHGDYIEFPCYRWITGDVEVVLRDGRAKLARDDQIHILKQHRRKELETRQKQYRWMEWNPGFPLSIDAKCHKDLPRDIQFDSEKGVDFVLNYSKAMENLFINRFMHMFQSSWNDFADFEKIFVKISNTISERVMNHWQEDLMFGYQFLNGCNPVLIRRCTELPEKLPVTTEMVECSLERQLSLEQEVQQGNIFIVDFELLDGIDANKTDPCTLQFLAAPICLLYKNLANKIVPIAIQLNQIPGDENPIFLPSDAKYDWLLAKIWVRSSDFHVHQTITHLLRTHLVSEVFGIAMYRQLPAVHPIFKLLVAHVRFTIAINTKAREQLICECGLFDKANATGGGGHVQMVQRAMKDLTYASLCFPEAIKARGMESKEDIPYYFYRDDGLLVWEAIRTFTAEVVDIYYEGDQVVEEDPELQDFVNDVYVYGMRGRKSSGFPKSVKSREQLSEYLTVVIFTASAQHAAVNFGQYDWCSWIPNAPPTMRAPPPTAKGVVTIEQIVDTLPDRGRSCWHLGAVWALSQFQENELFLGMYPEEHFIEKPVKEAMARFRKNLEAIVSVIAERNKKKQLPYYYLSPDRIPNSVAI
Procedure, shortened: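 Heparinized human whole blood, 1 mL aliquots, preincubated 15 min at 37 °C with compound or DMSO vehicle; then stimulated with 40 μM A 23187 for 15 min at 37 °C. 5-HETE extracted into ethyl acetate, then HPLC on a C18 column, methanol/water/acetic acid 80:20:0.08, pH 6.0, UV at 234 nm. IC50 from n = 2.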

[2] = target: T2, Prostaglandin G/H synthase 2 (Homo sapiens, UniProt P35354); assay: Inhibition of COX2 expressed in CHO cells assessed as inhibition of arachidonic acid-stimulated PGE2 production by enzyme immunoassay
T2 sequence (P35354 whole entry): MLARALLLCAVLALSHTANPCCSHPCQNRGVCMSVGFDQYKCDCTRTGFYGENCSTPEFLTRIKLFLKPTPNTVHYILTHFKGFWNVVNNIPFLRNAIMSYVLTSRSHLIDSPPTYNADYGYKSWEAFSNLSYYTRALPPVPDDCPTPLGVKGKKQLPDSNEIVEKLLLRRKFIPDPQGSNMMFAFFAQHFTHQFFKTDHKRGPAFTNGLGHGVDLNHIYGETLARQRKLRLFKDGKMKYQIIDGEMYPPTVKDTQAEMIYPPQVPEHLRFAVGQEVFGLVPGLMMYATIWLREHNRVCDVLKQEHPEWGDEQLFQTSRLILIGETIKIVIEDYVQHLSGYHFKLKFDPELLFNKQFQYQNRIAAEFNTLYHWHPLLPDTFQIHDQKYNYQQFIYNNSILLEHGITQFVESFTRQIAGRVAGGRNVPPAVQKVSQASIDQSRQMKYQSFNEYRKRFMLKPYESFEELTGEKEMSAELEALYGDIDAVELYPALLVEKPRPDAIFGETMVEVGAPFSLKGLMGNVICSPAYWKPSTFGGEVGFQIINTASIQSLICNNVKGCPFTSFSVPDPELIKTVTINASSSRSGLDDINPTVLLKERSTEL

[3] = target: Prostaglandin G/H synthase 1 (Homo sapiens, UniProt P23219); assay: Inhibition of COX1 expressed in CHO cells assessed as inhibition of arachidonic acid-stimulated PGE2 production by enzyme immunoassay; type: functional, cell-based
Prostaglandin G/H synthase 1, sequence (P23219 whole entry): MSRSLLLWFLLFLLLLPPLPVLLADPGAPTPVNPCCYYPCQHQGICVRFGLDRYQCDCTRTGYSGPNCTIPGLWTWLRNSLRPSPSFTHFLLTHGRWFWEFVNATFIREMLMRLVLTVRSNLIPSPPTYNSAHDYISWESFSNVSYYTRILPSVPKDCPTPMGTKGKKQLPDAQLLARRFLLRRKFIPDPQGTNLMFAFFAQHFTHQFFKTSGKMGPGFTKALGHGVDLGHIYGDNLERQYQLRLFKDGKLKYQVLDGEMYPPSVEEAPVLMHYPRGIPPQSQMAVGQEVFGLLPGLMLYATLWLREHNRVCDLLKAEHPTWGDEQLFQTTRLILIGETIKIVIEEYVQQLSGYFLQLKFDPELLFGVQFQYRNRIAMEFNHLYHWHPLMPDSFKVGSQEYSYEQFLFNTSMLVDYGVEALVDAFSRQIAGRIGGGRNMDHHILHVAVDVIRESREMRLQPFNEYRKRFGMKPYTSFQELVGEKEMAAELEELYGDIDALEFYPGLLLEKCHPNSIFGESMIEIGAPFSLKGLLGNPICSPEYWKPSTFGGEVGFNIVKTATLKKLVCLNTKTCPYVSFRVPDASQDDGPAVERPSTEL

Homo sapiens = species on record: Homo sapiens; assay: Selectivity for COX2 over COX1
Procedure, shortened: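 Ratio of COX-1 to COX-2 IC50s, each taken from PGE2 production in CHO cells transfected with COX-1 or with COX-2. Cells were seeded and, 18 h later, given fresh Ham's F12 with 10% fetal calf serum with or without compound. After 10 min they were stimulated with arachidonic acid, then for 10 min with calcium ionophore A 23187. Intracellular PGE2 was read by enzyme immunoassay, n = 2.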

LNCaP [4] = assay: Antiproliferative activity against androgen-sensitive human LNCaP cells at 100 uM after 72 hrs by MTT test; type: functional
Procedure, shortened: (§1)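 Prostate carcinoma cells kept at 37 °C, 5% CO2 in RPMI 1640 with 10% fetal calf serum; seeded 1.8 × 10⁴ (PC 3) or 5.0 × 10⁴ (LNCaP) cells/well, grown 3 days, serum-starved 24 h for synchronization, then exposed 72 h to compounds in medium (<0.1% DMSO); growth read by colorimetric MTT. Mean of at least four independent determinations; single-dose lines at 100 μM.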

LNCaP [5] = assay: Cell cycle arrest in human LNCaP cells by accumulation at G1 phase at 10 uM after 72 hrs by FACS flow cytometry; type: functional
Procedure, shortened: (§2)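 LNCaP or PC 3 cells seeded in 6-well plates, synchronized 24 h in serum-free medium, treated 72 h with varying compound concentrations; trypsinized cells pooled with supernatants, pelleted, fixed in cold ethanol overnight at 4 °C, then 30 min in PBS with RNase and propidium iodide. FACScan flow cytometry quantified sub-G1 (sub-diploid), G1, S and G2-M fractions as percent of cells.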

PC-3 [6] = assay: Antiproliferative activity against androgen-independent human PC3 cells at 100 uM after 72 hrs by MTT test; type: functional; procedure, shortened: as §1
LNCaP [7] = assay: Cell cycle arrest in human LNCaP cells by accumulation at subG1 phase at 10 uM after 72 hrs by FACS flow cytometry; type: functional; procedure, shortened: as §2
LNCaP [8] = assay: Cell cycle arrest in human LNCaP cells by accumulation at G2M phase at 10 uM after 72 hrs by FACS flow cytometry; type: functional; procedure, shortened: as §2
LNCaP [9] = assay: Cell cycle arrest in human LNCaP cells by accumulation at S phase at 10 uM after 72 hrs by FACS flow cytometry; type: functional; procedure, shortened: as §2
LNCaP [10] = assay: Cell cycle arrest in human LNCaP cells by accumulation at subG1 phase at 50 uM after 72 hrs by FACS flow cytometry; type: functional; procedure, shortened: as §2
PC-3 [11] = assay: Cell cycle arrest in human PC3 cells by accumulation at subG1 phase at 50 uM after 72 hrs by FACS flow cytometry; type: functional; procedure, shortened: as §2
LNCaP [12] = assay: Cell cycle arrest in human LNCaP cells by accumulation at S phase at 50 uM after 72 hrs by FACS flow cytometry; type: functional; procedure, shortened: as §2
PC-3 [13] = assay: Cell cycle arrest in human PC3 cells by accumulation at G2M phase at 50 uM after 72 hrs by FACS flow cytometry; type: functional; procedure, shortened: as §2
LNCaP [14] = assay: Antiproliferative activity against androgen-sensitive human LNCaP cells after 72 hrs by MTT test; type: functional, cell-based; procedure, shortened: as §1
PC-3 [15] = assay: Cell cycle arrest in human PC3 cells by accumulation at S phase at 50 uM after 72 hrs by FACS flow cytometry; type: functional; procedure, shortened: as §2
LNCaP [16] = assay: Cell cycle arrest in human LNCaP cells by accumulation at G2M phase at 50 uM after 72 hrs by FACS flow cytometry; type: functional; procedure, shortened: as §2
LNCaP [17] = assay: Cell cycle arrest in human LNCaP cells by accumulation at G1 phase at 50 uM after 72 hrs by FACS flow cytometry; type: functional; procedure, shortened: as §2
PC-3 [18] = assay: Cell cycle arrest in human PC3 cells by accumulation at G1 phase at 50 uM after 72 hrs by FACS flow cytometry; type: functional; procedure, shortened: as §2
PC-3 [19] = assay: Antiproliferative activity against androgen-independent human PC3 cells after 72 hrs by MTT test; type: functional, cell-based; settings: PC-3, 72 h; procedure, shortened: as §1
LNCaP [20] = assay: Cell cycle arrest in human LNCaP cells assessed as induction of G1 block at 100 uM by FACS flow cytometry; type: functional, cell-based; procedure, shortened: as §2

Compound	IC50 [1]	IC50 [2]	IC50 [3]	Selectivity ratio (Homo sapiens)	Activity (LNCaP [4])	Activity (LNCaP [5])	Activity (PC-3 [6])	Activity (LNCaP [7])	Activity (LNCaP [8])	Activity (LNCaP [9])	also measured
CS(=O)(=O)c1ccc(-n2nc(COc3cccc([N+](=O)[O-])c3)cc2-c2ccccc2)cc1	> 10000 nM	740 nM	> 100 µM	> 134	–	–	–	–	–	–	–
CCOc1cccc(OCc2cc(-c3ccccc3)n(-c3ccc(S(C)(=O)=O)cc3)n2)c1	> 10000 nM	900 nM	> 100 µM	> 112	–	–	–	–	–	–	–
COc1cc(OCc2cc(-c3ccccc3)n(-c3ccc(S(C)(=O)=O)cc3)n2)cc(OC)c1OC	> 10000 nM	220 nM	17.6 µM	78	–	–	–	–	–	–	–
COC1(c2cc(F)cc(OCc3cc(-c4ccccc4)n(-c4ccc(OC(F)(F)F)cc4)n3)c2)CCOCC1	850 nM	820 nM	–	–	0%	74.7%	0%	3.6%	11%	10.6%	–
CS(=O)(=O)c1ccc(-n2nc(COc3cc(F)cc(C#N)c3)cc2-c2ccccc2)cc1	> 10000 nM	570 nM	99.6 µM	176	–	–	–	–	–	–	–
COc1ccc(OCc2cc(-c3ccccc3)n(-c3ccc(S(C)(=O)=O)cc3)n2)cc1OC	> 10000 nM	700 nM	> 100 µM	> 142	–	–	–	–	–	–	–
COc1cc(OC)cc(OCc2cc(-c3ccccc3)n(-c3ccc(S(C)(=O)=O)cc3)n2)c1	> 10000 nM	870 nM	25.1 µM	29	–	–	–	–	–	–	–
COC1(c2cc(F)cc(OCc3cc(-c4ccccc4)n(-c4ccc(Cl)cc4)n3)c2)CCOCC1	830 nM	930 nM	1.81 µM	2	0%	75.5%	0%	2.5%	11.1%	11.1%	–
CS(=O)(=O)c1ccc(-n2nc(COc3cccc(N4CCOCC4)c3)cc2-c2ccccc2)cc1	> 10000 nM	920 nM	38.1 µM	41	–	–	–	–	–	–	–
Cc1ccc(-c2cc(C(F)(F)F)nn2-c2ccc(S(N)(=O)=O)cc2)cc1 [CELECOXIB]	> 10000 nM	–	–	–	–	75.7%	–	3.9%	11.3%	9%	Activity (LNCaP [10]): 4%; Activity (PC-3 [11]): 2.4%; Activity (LNCaP [12]): 6.9%; Activity (PC-3 [13]): 23.5%; IC50 (LNCaP [14]): 50.4 µM; Activity (PC-3 [15]): 5.8%; Activity (LNCaP [16]): 11.1%; Activity (LNCaP [17]): 78%; Activity (PC-3 [18]): 68.5%; IC50 (PC-3 [19]): 47 µM
COc1cc(F)cc(OCc2cc(-c3ccccc3)n(-c3ccc(S(C)(=O)=O)cc3)n2)c1	> 10000 nM	310 nM	44.3 µM	142	–	–	–	–	–	–	–
CS(=O)(=O)c1ccc(-n2nc(COc3ccc4c(c3)OCO4)cc2-c2ccccc2)cc1	> 10000 nM	450 nM	15.8 µM	35	–	–	–	–	–	–	–
CS(=O)(=O)c1ccc(C2=C(c3ccccc3)C(=O)OC2)cc1 [ROFECOXIB]	–	–	–	–	0%	69.4%	15%	4%	15.2%	11.4%	Activity (LNCaP [20]): inactive

Continued, in another order:

IC50 [1]	IC50 [2]	IC50 [3]	Selectivity ratio (Homo sapiens)	Compound	Activity (LNCaP [4])	Activity (LNCaP [5])	Activity (PC-3 [6])	Activity (LNCaP [7])	Activity (LNCaP [8])	Activity (LNCaP [9])	also measured
570 nM	610 nM	7.14 µM	12	COC1(c2cc(F)cc(OCc3cc(-c4ccccc4)n(-c4ccccc4)n3)c2)CCOCC1	0%	72.9%	0%	3%	13.9%	10.6%	–
800 nM	700 nM	–	–	COC1(c2cc(F)cc(OCc3cc(-c4ccccc4)n(-c4ccc(Cl)c(Cl)c4)n3)c2)CCOCC1	32%	68.2%	21%	4.6%	15.5%	11.5%	–
760 nM	410 nM	–	–	COC1(c2cc(F)cc(OCc3cc(-c4ccccc4)n(-c4ccc(C)c(C)c4)n3)c2)CCOCC1	26%	69.5%	–	3.9%	15%	11.5%	IC50 (PC-3 [19]): 55 µM
480 nM	960 nM	1.13 µM	1	COC1(c2cc(F)cc(OCc3cc(-c4ccccc4)n(-c4ccc(F)cc4)n3)c2)CCOCC1	3%	71.3%	7%	4%	15.3%	9.7%	–
83 nM	> 100000 nM	> 100 µM	–	COC1(c2cc(F)cc(OCc3ccc4c(ccc(=O)n4C)c3)c2)CCOCC1 [ZD-2138]	–	–	–	–	–	–	–
720 nM	930 nM	1.56 µM	1	COC1(c2cc(F)cc(OCc3cc(-c4ccccc4)n(-c4ccc(C)cc4)n3)c2)CCOCC1	18%	71.3%	0%	3.5%	14.6%	10.7%	–
770 nM	300 nM	0.036 µM	< 1	COc1ccc(-n2nc(COc3cc(F)cc(C4(OC)CCOCC4)c3)cc2-c2ccccc2)cc1	–	69%	–	2.8%	17%	11.4%	–
